pIC50, pKd: −log10 of the molar value. Activity calls are given as the source filed them. No cut-off for these calls is given here. Bounds are passed on as bounds.

The target of experiment [1] is T1, Prothrombin (Homo sapiens, UniProt P00734). Nature of the experiment: Inhibition of thrombin (unknown origin).
The target of experiment [2] is T1, Prothrombin. Nature of the experiment: Partial allosteric inhibition of human thrombin at 300 uM using spectrozyme TH as substrate pretreated for 10 mins followed by substrate addition by spectrophotometric method relative to control.
Experiment [3] addresses T1, Prothrombin. The experiment can be described thus: Partial allosteric inhibition of human thrombin using spectrozyme TH as substrate pretreated for 10 mins followed by substrate addition by spectrophotometric method. In outline: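 Chromogenic substrate hydrolysis by thrombin read spectrophotometrically in 20 mM Tris-HCl pH 7.4 with […], 100 mM NaCl and 0.1% PEG 8000 at 25 °C. Sigmoidal fits gave IC50 and efficacy (ΔY). Errors ±1 S.E.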

Experiment [4] concerns the target T1, Prothrombin. The experiment can be described thus: Binding affinity to human fluorescence labelled FPRCK-alpha thrombin by fluorimetric method. In outline:
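Fluorescein-tagged FPRCK-thrombin titrated with inhibitor at pH 7.4 and 25 °C. Fluorescence decrease recorded ([…]). KD obtained by nonlinear fit to a quadratic equation.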

For experiment [5], the target named is T1, Prothrombin. The experiment can be described thus: Inhibition of human thrombin using spectrozyme TH as substrate pretreated for 10 mins followed by substrate addition measured in absence of exosite 1 competitor hirudine peptide by spectrophotometric method. The method, boiled down: (§1)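 Residual thrombin activity read as Spectrozyme TH hydrolysis in 20 mM Tris-HCl pH 7.4 with 100 mM NaCl, 2.5 mM CaCl2 and 0.1% PEG8000 at 25 °C. Exosite competitors varied: hirudin peptide 0–50 nM or 0–30 nM; UFH 0–50 μM. Apparent IC50 obtained from a logistic fit.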

In experiment [6] the target is T1, Prothrombin. Nature of the experiment: Inhibition of human thrombin using spectrozyme TH as substrate pretreated for 10 mins followed by substrate addition measured in presence of 5 uM exosite 1 competitor hirudine peptide by spectrophotometric method. The settings on record: in the assay text read “5 nM” for “5 uM”. The method, boiled down: as §1
Experiment [7] has as its target T1, Prothrombin. Nature of the experiment: Inhibition of human thrombin using spectrozyme TH as substrate pretreated for 10 mins followed by substrate addition measured in presence of 15 uM exosite 1 competitor hirudine peptide by spectrophotometric method. Conditions: in the assay text read “15 nM” for “15 uM”. The method, boiled down:
as §1

For experiment [8], the target named is T1, Prothrombin. Nature of the experiment: Inhibition of human thrombin using spectrozyme TH as substrate pretreated for 10 mins followed by substrate addition measured in presence of 30 uM exosite 1 competitor hirudine peptide by spectrophotometric method. The settings on record: in the assay text read “30 nM” for “30 uM”. The method, boiled down:
as §1

Experiment [9] has as its target T1, Prothrombin. The experiment can be described thus: Inhibition of human thrombin using spectrozyme TH as substrate pretreated for 10 mins followed by substrate addition measured in absence of exosite 2 competitor unfractionated heparin by spectrophotometric method. In outline: as §1
The target of experiment [10] is T1, Prothrombin. Nature of the experiment: Inhibition of human thrombin using spectrozyme TH as substrate pretreated for 10 mins followed by substrate addition measured in presence of 10 uM exosite 2 competitor unfractionated heparin by spectrophotometric method. In outline:
as §1

Experiment [11] concerns the target T1, Prothrombin. Nature of the experiment: Inhibition of human thrombin using spectrozyme TH as substrate pretreated for 10 mins followed by substrate addition measured in presence of 20 uM exosite 2 competitor unfractionated heparin by spectrophotometric method. The method, boiled down:
as §1

For experiment [12], the target named is T1, Prothrombin. The experiment can be described thus: Inhibition of human thrombin using spectrozyme TH as substrate pretreated for 10 mins followed by substrate addition measured in presence of 50 uM exosite 2 competitor unfractionated heparin by spectrophotometric method. The method, boiled down:
as §1

The target of experiment [13] is T1, Prothrombin. Nature of the experiment: Mixed-type inhibition of human thrombin assessed as reduction in substrate Vmax at 40 uM using varying levels of spectrozyme TH as substrate measured after 10 mins by Michaelis-Menten plot analysis relative to control.
Experiment [14] deals with T1, Prothrombin. Nature of the experiment: Inhibition of recombinant thrombin R165A mutant (unknown origin) at 0.02 to 200 uM using spectrozyme TH as substrate pretreated for 10 mins followed by substrate addition by spectrophotometric method. In outline:
(§2)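 Recombinant wild-type and Ala-mutant thrombins assayed by Spectrozyme TH hydrolysis at pH 7.4 and 25 °C. IC50 derived for each mutant.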

Experiment [15] addresses T1, Prothrombin. The experiment can be described thus: Inhibition of recombinant thrombin K169A mutant (unknown origin) at 0.02 to 200 uM using spectrozyme TH as substrate pretreated for 10 mins followed by substrate addition by spectrophotometric method. The method, boiled down:
as §2

In experiment [16] the target is T1, Prothrombin. Nature of the experiment: Inhibition of recombinant thrombin R175A mutant (unknown origin) at 0.02 to 200 uM using spectrozyme TH as substrate pretreated for 10 mins followed by substrate addition by spectrophotometric method. In outline:
as §2

Experiment [17] deals with T1, Prothrombin. Nature of the experiment: Inhibition of recombinant thrombin R233A mutant (unknown origin) at 0.02 to 200 uM using spectrozyme TH as substrate pretreated for 10 mins followed by substrate addition by spectrophotometric method. In outline:
as §2

For experiment [18], the target named is T1, Prothrombin. The experiment can be described thus: Inhibition of recombinant thrombin K236A mutant (unknown origin) at 0.02 to 200 uM using spectrozyme TH as substrate pretreated for 10 mins followed by substrate addition by spectrophotometric method. The method, boiled down:
as §2

Experiment [19] concerns the target T1, Prothrombin. Nature of the experiment: Partial allosteric inhibition of thrombin (unknown origin) assessed as reduction in enzyme-mediated fibrinogen cleavage at 0.5 to 150 uM pretreated for 10 mins followed by fibrinogen addition measured after 1 min by SDS-PAGE analysis relative to control. The method, boiled down:
(§3)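 Cleavage of human fibrinogen (4.7 μM) by 6 nM thrombin with inhibitor at 0 to 150 μM. Products resolved by PAGE.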

Experiment [20] concerns the target T1, Prothrombin. The experiment can be described thus: Mixed-type inhibition of human thrombin assessed as reduction in substrate Vmax using varying levels of spectrozyme TH as substrate measured after 10 mins by Michaelis-Menten plot analysis.
Experiment [21] concerns the target T1, Prothrombin. The experiment can be described thus: Partial allosteric inhibition of thrombin (unknown origin) assessed as reduction in enzyme-mediated fibrinogen cleavage pretreated for 10 mins followed by fibrinogen addition measured after 1 min by SDS-PAGE analysis relative to control. The method, boiled down: as §3
Experiment [22] deals with T1, Prothrombin. The experiment can be described thus: Binding affinity to wild-type thrombin (unknown origin) by intrinsic fluorescence method. The method, boiled down: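 Intrinsic fluorescence titration of wild-type plasma thrombin at pH 7.4 and 25 °C. KD derived from the fluorescence change.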
The target of experiment [23] is T1, Prothrombin. The experiment can be described thus: Non competitive inhibition of human thrombin assessed as reduction in substrate Vmax at 40 uM using varying levels of spectrozyme TH as substrate measured after 10 mins by Michaelis-Menten plot analysis relative to control.
Experiment [24] has as its target T1, Prothrombin. The experiment can be described thus: Ratio of IC50(app) for inhibition of human thrombin using spectrozyme TH as substrate in presence of exosite 2 competitor unfractionated heparin to IC50(app) for inhibition of human thrombin using spectrozyme TH as substrate in absence of exosite 2 competitor unfractionated heparin.
Experiment [25] deals with T1, Prothrombin. Nature of the experiment: Inhibition of recombinant thrombin R93A mutant (unknown origin) at 0.02 to 200 uM using spectrozyme TH as substrate pretreated for 10 mins followed by substrate addition by spectrophotometric method. In outline: as §2
Experiment [26] has as its system Prothrombin (Homo sapiens), P00734 [R97A]. The experiment can be described thus: Inhibition of recombinant thrombin R97A mutant (unknown origin) at 0.02 to 200 uM using spectrozyme TH as substrate pretreated for 10 mins followed by substrate addition by spectrophotometric method. The method, boiled down: as §2
The target of experiment [27] is T1, Prothrombin. Nature of the experiment: Inhibition of recombinant thrombin R101A mutant (unknown origin) at 0.02 to 200 uM using spectrozyme TH as substrate pretreated for 10 mins followed by substrate addition by spectrophotometric method. In outline:
as §2

Experiment [28] addresses T1, Prothrombin. The experiment can be described thus: Inhibition of recombinant thrombin R126A mutant (unknown origin) at 0.02 to 200 uM using spectrozyme TH as substrate pretreated for 10 mins followed by substrate addition by spectrophotometric method. The method, boiled down: as §2
Experiment [29] deals with T1, Prothrombin. Nature of the experiment: Inhibition of recombinant thrombin R173A mutant (unknown origin) at 0.02 to 200 uM using spectrozyme TH as substrate pretreated for 10 mins followed by substrate addition by spectrophotometric method. In outline:
as §2

In experiment [30] the target is T1, Prothrombin. Nature of the experiment: Inhibition of recombinant thrombin K235A mutant (unknown origin) at 0.02 to 200 uM using spectrozyme TH as substrate pretreated for 10 mins followed by substrate addition by spectrophotometric method. In outline:
as §2

Experiment [31] addresses T1, Prothrombin. The experiment can be described thus: Non-competitive inhibition of human thrombin assessed as reduction in substrate Vmax using varying levels of spectrozyme TH as substrate measured after 10 mins by Michaelis-Menten plot analysis.
For experiment [32], the target named is T1, Prothrombin. Nature of the experiment: Partial allosteric inhibition of human thrombin using […] as substrate measured after 1 min by fibrometric method.

For the molecule `CCOC(=O)c1c(C)oc2cc(OC(=O)c3ccc(OC)cc3)c(OS(=O)(=O)O)cc12`, at Prothrombin [1], the Efficacy came to 54%.
Consider `CCOC(=O)c1c(C)oc2cc(OCc3ccccc3)c(OCc3oc4cc(OCC5CCCCC5)c(OS(=O)(=O)O)cc4c3C(=O)OCC)cc12`, for which the inhibition was over 50% at Prothrombin [2], over 90% on Prothrombin [19], “Dose-dependent effect” on Prothrombin [20] and “Dose-dependent effect” at Prothrombin [21]. The Efficacy at Prothrombin [3] turned out to be 90%. Also, the negative-log IC50 (pIC50) is 5.44 on Prothrombin [3]; 5.70 at Prothrombin [5]; 5.59 on Prothrombin [6]; 5.44 at Prothrombin [7]; 5.54 on Prothrombin [8]; 5.70 on Prothrombin [9]. Also, the negative logarithm of the IC50 (pIC50) is 5.57 on Prothrombin [10], 5.55 at Prothrombin [11] and 5.59 at Prothrombin [12]. Also, the negative logarithm of the Kd (pKd) at Prothrombin [4] was 6.00. Moreover, the fold change (FC) at Prothrombin [13] worked out at 2. The inhibition entry on Prothrombin [14], on Prothrombin [15], at Prothrombin [16], at Prothrombin [17] and on Prothrombin [18] was “inactive” throughout.
On to `CCOC(=O)c1c(C)oc2cc(OCCc3ccccc3)c(OCc3oc4cc(OC)c(OS(=O)(=O)O)cc4c3C(=O)OCC)cc12`, for which the inhibition on Prothrombin [2] is over 50%; on Prothrombin [19], 70%; at Prothrombin [31] it was “Dose-dependent effect”; on Prothrombin [21], “Dose-dependent effect”. Besides, the Efficacy at Prothrombin [3] turned out to be 58%. The pIC50 at Prothrombin [3] is 5.74; at Prothrombin [5], 5.89; at Prothrombin [6], 5.57; at Prothrombin [7], 5.80; at Prothrombin [8] it was 5.82; at Prothrombin [9], 5.89. In addition, the negative-log IC50 (pIC50) at Prothrombin [10] is 5.48; on Prothrombin [11], 5.47; on Prothrombin [12], 4.84. Further, the negative-log Kd (pKd) at Prothrombin [4] was 5.43; on Prothrombin [22], 5.55. Further, the fold change (FC) at Prothrombin [23] worked out at 2. For the same molecule, the Ratio IC50 at Prothrombin [24] was determined as 11. In addition, the inhibition result (on Prothrombin [25]; in [26]; on Prothrombin [27]; at Prothrombin [28]; on Prothrombin [14]; at Prothrombin [15]) was “Active” in each case. Besides, the inhibition result at Prothrombin [29], on Prothrombin [16], on Prothrombin [17], at Prothrombin [30] and at Prothrombin [18] was “Active” throughout.
H-PEHPAETEYDSLYPEDDL-OH had a negative-log IC50 (pIC50) against Prothrombin [32] of 3.89.

As usually defined, the inhibition is the change of the read-out against control, counted positive when it falls. One may read the pIC50 as −log10 of the IC50, conventionally taken in molar units. One may read the pKd as the negative decadic logarithm of the Kd, by convention in mol/L. A higher pKd goes with a small Kd.

The values above are taken from ChEMBL document CHEMBL4184294, “A small group of sulfated benzofurans induces steady-state submaximal inhibition of thrombin” (Bioorg Med Chem Lett, 2018).
